SMILES strings stand for the structures. pIC50: −log10 of the molar value.

Assay [1] deals with Micrococcus luteus. Put plainly: Minimum inhibitory concentration against Micrococcus luteus was determined in the disk diffusion assay; value ranges from 12.5-25 ug/disk. Type of assay: functional.
Assay [2] concerns FaDu. Briefly: Growth inhibition against human pharynx FADU cell line. Format: functional.
In assay [3] the test system is NCI-H460. Briefly: Growth inhibition against human lung-NSC NCI-H460 cell line. Type of assay: functional.
Assay [4] deals with SW-1736. Put plainly: Growth inhibition against human thyroid cell line( SW 1736). Format: functional.
In assay [5] the test system is DU-145. Briefly: Growth inhibition against human prostate cell line (DU-145). Format: functional.
For assay [6], the system named is P388. Briefly: Effective dose against murine P388 leukemia cell line. Format: functional. The note with it: Mus musculus, read-out: ED50 (the source's name).
The target of assay [7] is Tubulin beta-1 chain (Homo sapiens, UniProt Q9H4B7). Briefly: Inhibition of tubulin polymerization upon incubation for 20 min at 30 degree C. Summed up: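 Purified tubulin at 10 µM (1.0 mg/mL) in 0.8 M monosodium glutamate, pH 6.6, with 4% (v/v) DMSO and varying compound concentrations. Preincubated 15 min at 37 °C, chilled on ice, then GTP (0.4 mM) added. Warmed from 0 °C to 30 °C, and assembly followed 20 min by turbidity at 350 nm. IC50 interpolated; at least two determinations; SD reported.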

In assay [8] the test system is BXPC-3. Put plainly: Growth inhibition against human pancreas carcinoma cell line (BxPC-3). Format: functional.
Assay [9] deals with Staphylococcus aureus. Briefly: Minimum inhibitory concentration against Staphylococcus aureus was determined in the disk diffusion assay; value ranges from 50-100 ug/disk. Format: functional.
Assay [10] concerns SK-N-SH. Put plainly: Growth inhibition against human neuroblastoma cell line (SK-N-SH). Type of assay: functional.
Assay [11] relates to Enterococcus faecalis. Briefly: Minimum inhibitory concentration against Enterococcus faecalis was determined in the disk diffusion assay value ranges from 50-100 ug/disk. Format: functional.
In assay [12] the test system is Micrococcus luteus. Put plainly: Minimum inhibitory concentration against Micrococcus luteus was determined in the disk diffusion assay. Format: functional.
In assay [13] the test system is Staphylococcus aureus. Put plainly: Minimum inhibitory concentration against Staphylococcus aureus was determined in the disk diffusion assay; value ranges from 25-50 ug/disk. Format: functional.
In assay [14] the test system is Neisseria gonorrhoeae. Put plainly: Minimum inhibitory concentration against Neisseria gonorrhoeae was determined in the disk diffusion assay; value ranges from 50-100 ug/disk. Type of assay: functional.

Chain of Tubulin beta-1 chain (Q9H4B7 whole entry): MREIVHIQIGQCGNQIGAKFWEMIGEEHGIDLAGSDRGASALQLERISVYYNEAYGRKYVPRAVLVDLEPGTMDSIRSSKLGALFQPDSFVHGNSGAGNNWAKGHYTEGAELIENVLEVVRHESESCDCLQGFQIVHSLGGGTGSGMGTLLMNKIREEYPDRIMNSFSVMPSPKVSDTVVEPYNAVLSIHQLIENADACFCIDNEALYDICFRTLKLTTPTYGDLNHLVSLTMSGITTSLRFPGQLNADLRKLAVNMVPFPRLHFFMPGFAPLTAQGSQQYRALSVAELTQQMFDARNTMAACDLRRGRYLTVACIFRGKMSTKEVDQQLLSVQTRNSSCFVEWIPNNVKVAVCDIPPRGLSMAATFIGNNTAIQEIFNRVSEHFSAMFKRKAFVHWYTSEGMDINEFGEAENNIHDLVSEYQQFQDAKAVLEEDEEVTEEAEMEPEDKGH

For the compound `COc1ccc(/C=C\c2cc(OC)c(OC)c(OC)c2)cc1OCCN1CCCC1.Cl`, the MIC was 25 ug/disk in [1] and 100 ug/disk in [9]. The GI50 amounted to 0.49 µg/mL in assay [2]; 0.34 µg/mL in assay [3]; 0.6 µg/mL in [4]; 0.35 µg/mL in assay [5]; 2 µg/mL in assay [8]; 0.22 µg/mL in assay [10]. Further, the EC50 in [6] was 0.421 µg/mL. In assay [7], the pIC50 was less than 4.40.

Take `CCN(CC)CCOc1cc(/C=C\c2cc(OC)c(OC)c(OC)c2)ccc1OC.Cl`: the GI50 in assay [2] was 1.1 µg/mL; in assay [3], 3.3 µg/mL; in assay [4], 1.1 µg/mL; in [5], 3.4 µg/mL; in [8], greater than 10 µg/mL; in assay [10] it was 1.5 µg/mL. Besides, the MIC is reported as 100 ug/disk in assay [11], less than 6.25 ug/disk in assay [12], 50 ug/disk in assay [13] and 100 ug/disk in [14]. The EC50 in [6] is 0.255 µg/mL. Besides, the pIC50 in assay [7] was less than 4.40.
